Assay [1] has as its target Prostaglandin G/H synthase 1 (Homo sapiens) (UniProt P23219). As to the kind of experiment: Inhibition of COX-1 in human immunoassay. Further details: concentration or dose not given beside the values.
Assay [2] concerns the target T1, Prostaglandin G/H synthase 2 (Homo sapiens) (UniProt P35354).
T1 sequence (whole entry): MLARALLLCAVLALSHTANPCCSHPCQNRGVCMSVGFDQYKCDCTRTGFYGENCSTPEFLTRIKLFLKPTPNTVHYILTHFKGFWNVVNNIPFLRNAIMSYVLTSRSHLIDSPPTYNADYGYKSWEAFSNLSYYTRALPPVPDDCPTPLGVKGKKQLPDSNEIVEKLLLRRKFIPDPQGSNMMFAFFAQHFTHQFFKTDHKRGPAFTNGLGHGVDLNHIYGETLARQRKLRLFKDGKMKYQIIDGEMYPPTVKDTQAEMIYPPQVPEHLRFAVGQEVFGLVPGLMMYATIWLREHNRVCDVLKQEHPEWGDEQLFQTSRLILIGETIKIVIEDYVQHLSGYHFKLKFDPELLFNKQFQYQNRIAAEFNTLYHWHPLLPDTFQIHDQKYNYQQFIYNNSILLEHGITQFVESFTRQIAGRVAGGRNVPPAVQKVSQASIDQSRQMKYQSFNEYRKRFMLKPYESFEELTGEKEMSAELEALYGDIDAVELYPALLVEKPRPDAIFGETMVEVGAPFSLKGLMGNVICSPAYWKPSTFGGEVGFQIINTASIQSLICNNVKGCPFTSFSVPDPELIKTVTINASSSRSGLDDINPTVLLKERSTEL
Put plainly: Inhibition of COX-2 in human immunoassay. Further details: concentration or dose not given beside the values. The gist of the method:
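Human COX-2 enzyme immunoassay kit, run per the manufacturer's instructions. Each compound was tested at a single concentration of 1 µM, and the read-out was percent inhibition of enzyme activity.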

Each structure is given as a SMILES string.

Chain of Prostaglandin G/H synthase 1 (Homo sapiens) (P23219 whole entry): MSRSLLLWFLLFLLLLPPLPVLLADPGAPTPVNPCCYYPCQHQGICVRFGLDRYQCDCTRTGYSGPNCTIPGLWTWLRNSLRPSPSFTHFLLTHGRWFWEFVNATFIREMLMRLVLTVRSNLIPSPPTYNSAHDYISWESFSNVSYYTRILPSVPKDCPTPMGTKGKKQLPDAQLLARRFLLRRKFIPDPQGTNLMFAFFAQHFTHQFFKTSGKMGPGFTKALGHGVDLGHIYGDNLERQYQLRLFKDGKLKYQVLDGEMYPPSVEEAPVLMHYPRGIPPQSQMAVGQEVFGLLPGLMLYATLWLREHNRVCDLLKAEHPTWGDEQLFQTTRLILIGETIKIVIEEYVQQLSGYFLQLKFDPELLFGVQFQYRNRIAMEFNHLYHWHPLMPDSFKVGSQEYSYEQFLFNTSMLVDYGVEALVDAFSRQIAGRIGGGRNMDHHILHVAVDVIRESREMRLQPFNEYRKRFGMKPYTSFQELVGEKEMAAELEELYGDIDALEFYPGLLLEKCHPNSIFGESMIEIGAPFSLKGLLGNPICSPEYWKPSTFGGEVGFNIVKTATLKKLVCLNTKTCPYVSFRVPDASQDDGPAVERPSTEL

For `NS(=O)(=O)c1ccc(N/C=C/C(=O)c2ccncc2)cc1`, the Enzyme inhibition in assay [1] was 11%; in assay [2] it was 42%.

For the molecule `NS(=O)(=O)c1ccc(Cl)c(C(=O)Nc2cccc([N+](=O)[O-])c2)c1`, the values for the Enzyme inhibition in assay [1] and in assay [2] were 23% and 57%, respectively.

In the case of `Cc1onc(-c2ccccc2)c1C(=O)Nc1ccc(S(N)(=O)=O)cc1`, the figures for the Enzyme inhibition in assay [1] and in assay [2] were 23% and 48%, respectively.

As for `NS(=O)(=O)c1ccc(CCNC(=O)c2ccccc2Br)cc1`, the Enzyme inhibition amounted to 46% in assay [1] and 10% in assay [2].

With `CS(=O)(=O)c1cc(Nc2ccc(Br)cc2)ncn1`, the Enzyme inhibition in assay [1] amounted to 14%; in assay [2] it was 60%.

For the molecule `NS(=O)(=O)c1ccc(CCNS(=O)(=O)c2ccccc2[N+](=O)[O-])cc1`, the results for the Enzyme inhibition in assay [1] and in assay [2] were 61% and 22%, respectively.

For the molecule `NS(=O)(=O)c1ccc(NCc2cnc3ccccc3n2)cc1`, the Enzyme inhibition worked out at 11% in assay [1] and 54% in assay [2].

`NS(=O)(=O)c1ccc(CCNS(=O)(=O)c2ccc(Cl)cc2Cl)cc1`: the Enzyme inhibition in assay [1] worked out at 23%; in assay [2], 30%.

Consider `C/C(=N\Nc1ccc(S(N)(=O)=O)cc1)c1ccccn1`, for which the results for the Enzyme inhibition in assay [1] and in assay [2] were 38% and 39%, respectively.

In the case of `NS(=O)(=O)c1ccc(NC2=CC(=O)C(=O)c3ccccc32)cc1`, the Enzyme inhibition in assay [1] amounted to 14%; in assay [2], 27%.

Turning to `NS(=O)(=O)c1ccc(Nc2nc(-c3ccccc3)cs2)cc1`, the figures for the Enzyme inhibition in assay [1] and in assay [2] were 61% and 29%, respectively.

With `NS(=O)(=O)c1ccc(NC(=S)NC(=O)c2ccc(Cl)cc2Cl)cc1`, the Enzyme inhibition in assay [1] is 8%; in assay [2], 22%.

The values are drawn from ChEMBL document CHEMBL1142660, “Optimization and validation of a docking-scoring protocol; application to virtual screening for COX-2 inhibitors” (J Med Chem, 2005).
